Reference: ChEMBL document CHEMBL5724801, “EUbOPEN Chemogenomics Library - Multiplex” (2024)
“And” between values parts separate entries of the source, which are not always exact repeats. Equal values may be shown once.

Test system: HEK-293T
Test: Multiplex assay against HEK293T
Assay type: toxicity, cell-based
Conditions: human
Outline: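 Tubulin, mitochondrial-mass and membrane-permeability phenotypes are per cents of healthy-nucleus cells. Cells were gated by CellPathfinder machine learning into Hoechst high-intensity objects or normal cells, normal cells into healthy, pyknosed or fragmented nuclei, and pyknosed cells into mitotic or apoptotic. Before that, live cells stained at seeding with Hoechst33342, BioTracker Green Microtubule Cytoskeleton Dye, MitoTracker Red and Annexin V Alexa Fluor 680 were imaged on a CQ1 microscope at 37°C and 5% CO2 after compound addition.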

[1] = 12 h, 1 µM, compound concentration 1 uM
[2] = 12 h, 10 µM, compound concentration 10 uM
[3] = 24 h, 1 µM, compound concentration 1 uM
[4] = 24 h, 10 µM, compound concentration 10 uM
[5] = 48 h, 1 µM, compound concentration 1 uM
[6] = 48 h, 10 µM, compound concentration 10 uM

## CSCC[C@H](NC=O)C(=O)N[C@@H](CC(C)C)C(=O)N[C@@H](Cc1ccccc1)C(=O)O
[1]
  Population Apoptotic (%): 28%
  Population Mitochondria Different-Phenotype (%): 47% and 57%
  Population Mitotic Cells (%): 71%
  Population Tubulin-Different-Phenotype (%): 23% and 16%
  Total Cell Count: 466 and 437
[2]
  Population Apoptotic (%): 54%
  Population Mitochondria Different-Phenotype (%): 52% and 64%
  Population Mitotic Cells (%): 45%
  Population Tubulin-Different-Phenotype (%): 37% and 31%
  Total Cell Count: 366 and 375
[3]
  Population Apoptotic (%): 21%
  Population Mitochondria Different-Phenotype (%): 21% and 37%
  Population Mitotic Cells (%): 78%
  Population Tubulin-Different-Phenotype (%): 14% and 12%
  Total Cell Count: 679 and 550
[4]
  Population Apoptotic (%): 25% and 36%
  Population Mitochondria Different-Phenotype (%): 38% and 53%
  Population Mitotic Cells (%): 75% and 64%
  Population Tubulin-Different-Phenotype (%): 25% and 22%
  Total Cell Count: 479 and 490
[5]
  Population Apoptotic (%): 29% and 20%
  Population Mitochondria Different-Phenotype (%): 12% and 17%
  Population Mitotic Cells (%): 79%
  Population Tubulin-Different-Phenotype (%): 12%
  Total Cell Count: 1154 and 838
[6]
  Population Apoptotic (%): 28% and 36%
  Population Mitochondria Different-Phenotype (%): 24% and 28%
  Population Mitotic Cells (%): 71% and 63%
  Population Tubulin-Different-Phenotype (%): 12% and 14%
  Total Cell Count: 704 and 674

## S=C(NCCCc1c[nH]cn1)NCCCN(Cc1ccc(Cl)c(Cl)c1)c1ccc(Br)cn1
[1]
  Population Apoptotic (%): 39% and 53%
  Population Fragmented Nuclei (%): 8% and 5%
  Population Healthy Nuclei (%): 78% and 79%
  Population Hoechst High Intensity Objects (%): 17% and 6%
  Population Membrane Permeable-Phenotype (%): 0%
  Population Mitochondria Different-Phenotype (%): 50% and 58%
  Population Mitotic Cells (%): 60% and 46%
  Population Normal (%): 82% and 93%
  Population Pyknosed Nuclei (%): 13% and 14%
  Population Tubulin-Different-Phenotype (%): 36% and 35%
  Total Cell Count: 378 and 294
[2]
  Population Apoptotic (%): 90% and 77%
  Population Fragmented Nuclei (%): 4% and 8%
  Population Healthy Nuclei (%): 57% and 71%
  Population Hoechst High Intensity Objects (%): 33% and 19%
  Population Membrane Permeable-Phenotype (%): 0%
  Population Mitochondria Different-Phenotype (%): 77% and 84%
  Population Mitotic Cells (%): 9% and 22%
  Population Normal (%): 66% and 80%
  Population Pyknosed Nuclei (%): 38% and 19%
  Population Tubulin-Different-Phenotype (%): 78%
  Total Cell Count: 242 and 229
[3]
  Population Apoptotic (%): 39% and 41%
  Population Fragmented Nuclei (%): 10% and 9%
  Population Healthy Nuclei (%): 73% and 81%
  Population Hoechst High Intensity Objects (%): 22% and 13%
  Population Membrane Permeable-Phenotype (%): 0%
  Population Mitochondria Different-Phenotype (%): 45% and 48%
  Population Mitotic Cells (%): 60% and 58%
  Population Normal (%): 77% and 86%
  Population Pyknosed Nuclei (%): 16% and 9%
  Population Tubulin-Different-Phenotype (%): 32%
  Total Cell Count: 326 and 301
[4]
  Population Apoptotic (%): 85% and 82%
  Population Fragmented Nuclei (%): 11% and 16%
  Population Healthy Nuclei (%): 49% and 59%
  Population Hoechst High Intensity Objects (%): 48% and 39%
  Population Membrane Permeable-Phenotype (%): 1% and 0%
  Population Mitochondria Different-Phenotype (%): 75% and 82%
  Population Mitotic Cells (%): 14% and 17%
  Population Normal (%): 51% and 61%
  Population Pyknosed Nuclei (%): 39% and 23%
  Population Tubulin-Different-Phenotype (%): 78%
  Total Cell Count: 237 and 200
[5]
  Population Apoptotic (%): 47% and 36%
  Population Fragmented Nuclei (%): 14% and 17%
  Population Healthy Nuclei (%): 65% and 73%
  Population Hoechst High Intensity Objects (%): 36% and 27%
  Population Membrane Permeable-Phenotype (%): 3% and 0%
  Population Mitochondria Different-Phenotype (%): 38% and 32%
  Population Mitotic Cells (%): 52% and 63%
  Population Normal (%): 63% and 72%
  Population Pyknosed Nuclei (%): 19% and 9%
  Population Tubulin-Different-Phenotype (%): 29% and 19%
  Total Cell Count: 307 and 277
[6]
  Population Apoptotic (%): 84% and 75%
  Population Fragmented Nuclei (%): 23% and 21%
  Population Healthy Nuclei (%): 23%
  Population Hoechst High Intensity Objects (%): 75% and 67%
  Population Membrane Permeable-Phenotype (%): 0%
  Population Mitochondria Different-Phenotype (%): 86% and 80%
  Population Mitotic Cells (%): 15% and 25%
  Population Normal (%): 24% and 32%
  Population Pyknosed Nuclei (%): 52% and 55%
  Population Tubulin-Different-Phenotype (%): 53% and 40%
  Total Cell Count: 256 and 203

## CC(C)c1ccc(/C=N/NC(=O)c2ccc(O)cc2)cc1
[1]
  Population Apoptotic (%): 6.34% and 9.68%
  Population Fragmented Nuclei (%): 1.61% and 0.64%
  Population Healthy Nuclei (%): 60.22% and 20.38%
  Population Hoechst High Intensity Objects (%): 0.53% and 0%
  Population Membrane Permeable-Phenotype (%): 0.45% and 0%
  Population Mitochondria Different-Phenotype (%): 40.62% and 43.75%
  Population Mitotic Cells (%): 93.66% and 90.32%
  Population Normal (%): 99.47% and 100%
  Population Pyknosed Nuclei (%): 38.17% and 78.98%
  Total Cell Count: 374 and 157
[2]
  Population Apoptotic (%): 12.69% and 7.75%
  Population Fragmented Nuclei (%): 8.73% and 1.3%
  Population Hoechst High Intensity Objects (%): 0.28% and 0%
  Population Membrane Permeable-Phenotype (%): 0%
  Population Mitochondria Different-Phenotype (%): 41.58% and 26.09%
  Population Mitotic Cells (%): 87.31% and 92.25%
  Population Normal (%): 99.72% and 100%
  Population Pyknosed Nuclei (%): 37.75% and 83.77%
  Total Cell Count: 356 and 154
[3]
  Population Apoptotic (%): 16.67% and 14.29%
  Population Fragmented Nuclei (%): 1.59% and 2.38%
  Population Healthy Nuclei (%): 75.09% and 35.12%
  Population Hoechst High Intensity Objects (%): 0%
  Population Membrane Permeable-Phenotype (%): 0.71% and 3.39%
  Population Mitochondria Different-Phenotype (%): 15.53% and 13.56%
  Population Mitotic Cells (%): 83.33% and 85.71%
  Population Normal (%): 100%
  Population Pyknosed Nuclei (%): 23.32% and 62.5%
  Population Tubulin-Different-Phenotype (%): 14.59% and 5.08%
[4]
  Population Apoptotic (%): 14.4% and 12.98%
  Population Fragmented Nuclei (%): 6.23% and 2.06%
  Population Healthy Nuclei (%): 70.88% and 30.41%
  Population Hoechst High Intensity Objects (%): 0%
  Population Membrane Permeable-Phenotype (%): 0.78% and 0%
  Population Mitochondria Different-Phenotype (%): 15.5% and 15.25%
  Population Mitotic Cells (%): 85.6% and 87.02%
  Population Normal (%): 100%
  Population Pyknosed Nuclei (%): 22.89% and 67.53%
  Population Tubulin-Different-Phenotype (%): 5.43% and 1.69%
  Total Cell Count: 546 and 194
[5]
  Population Apoptotic (%): 8.44% and 19.78%
  Population Fragmented Nuclei (%): 2.76% and 1.47%
  Population Healthy Nuclei (%): 85.78% and 53.92%
  Population Hoechst High Intensity Objects (%): 0.15% and 0%
  Population Membrane Permeable-Phenotype (%): 4.34% and 1.82%
  Population Mitochondria Different-Phenotype (%): 13.72% and 24.55%
  Population Mitotic Cells (%): 91.56% and 80.22%
  Population Normal (%): 99.85% and 100%
[6]
  Population Apoptotic (%): 10.39% and 16.36%
  Population Fragmented Nuclei (%): 4.43% and 3.38%
  Population Healthy Nuclei (%): 84.38% and 70.05%
  Population Hoechst High Intensity Objects (%): 0.22% and 0%
  Population Membrane Permeable-Phenotype (%): 1.81% and 0.69%
  Population Mitochondria Different-Phenotype (%): 7.58% and 15.17%
  Population Mitotic Cells (%): 89.61% and 83.64%
  Population Normal (%): 99.78% and 100%
  Population Pyknosed Nuclei (%): 11.19% and 26.57%
  Population Tubulin-Different-Phenotype (%): 1.03% and 9.66%

## Cn1cnc(-c2cnc(O[C@H]3CCN(C(=O)Cc4ccc(OC(F)(F)F)cc4)C[C@H]3F)c(C(N)=O)c2)c1
[1]
  Population Hoechst High Intensity Objects (%): 0.47% and 4.71%
  Population Mitotic Cells (%): 91.23% and 91.04%
  Population Normal (%): 99.53% and 95.29%
  Population Pyknosed Nuclei (%): 40.24% and 73.63%
  Total Cell Count: 191
[2]
  Population Hoechst High Intensity Objects (%): 0.68% and 0.69%
  Population Mitotic Cells (%): 87.04% and 85.37%
  Population Normal (%): 99.32% and 99.31%
  Population Pyknosed Nuclei (%): 55.29% and 86.01%
  Total Cell Count: 144
[3]
  Population Healthy Nuclei (%): 76.21% and 29.41%
  Population Hoechst High Intensity Objects (%): 0.45% and 3.61%
  Population Mitotic Cells (%): 88.44% and 91.13%
  Population Normal (%): 99.55% and 96.39%
  Population Pyknosed Nuclei (%): 22.27% and 66.31%
[4]
  Population Hoechst High Intensity Objects (%): 0.8% and 0%
  Population Mitotic Cells (%): 68.57% and 83.33%
  Population Normal (%): 99.2% and 100%
  Population Pyknosed Nuclei (%): 37.84% and 76.43%
  Total Cell Count: 373 and 157
[5]
  Population Healthy Nuclei (%): 86.49% and 68.91%
  Population Hoechst High Intensity Objects (%): 0% and 0.42%
  Population Mitotic Cells (%): 89.54% and 83.58%
  Population Normal (%): 100% and 99.58%
  Population Pyknosed Nuclei (%): 10.34% and 28.15%
[6]
  Population Healthy Nuclei (%): 80.81% and 60.93%
  Population Hoechst High Intensity Objects (%): 0% and 2.27%
  Population Mitotic Cells (%): 82.61% and 79.27%
  Population Normal (%): 100% and 97.73%
  Population Pyknosed Nuclei (%): 16.11% and 38.14%
